SIRT5 inh – SIRT5 desuccinylase inhibitors, primary screen, biochemical, fluorescence imaging, single point, set 5 | actives 1.1% (n = 330,000) | AID 652115, 2013 | inhibition, % at 15 µM | NAD-dependent protein deacylase sirtuin-5, mitochondrial (Homo sapiens), Q9NXA8 | Purified SirT5, succinyl-peptide AMC, trypsin-coupled fluorescence; in the data active = inhibition above about 15%
Ecoli rRNA inh – reduced GFP signal of wild-type E. coli, primary screen, bacterial rRNA inhibitor project, GFP/RFP fluorescence, OD600, single point. E. coli WT GFP vs humanized-ribosome RFP mutants, 24 h; stronger effect = lower value; DMSO median 0, no signal -100. GFP signal change (wild-type ribosome), % (test concentration not listed). actives 1.6% (n = 350,000). AID 720706, 2013;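 active = significant combined selectivity score with lowered wild-type GFP, culture density cut under 30%, mutant RFP and density less affected; inactive = any of these conditions unmet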
FGF22 binding – binders of human FGF22 protein, primary screen, FGF22 synaptogenesis inhibitor project, biophysical, thermal shift, single point | Fibroblast growth factor 22 (Homo sapiens), Q9HCT0 | recombinant FGF22 thermal shift, SYPRO orange fluorescence; percent of sucrose octasulfate shift, DMSO zero | activity (Tm shift, normalised), % at 9.99 µM | actives 1.5% (n = 340,000) | AID 651658, 2012;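 active = mean Tm shift, scaled 0 neutral to 100 positive control, at about 1.3% or above, every replicate too, limit read from the data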
FN deposition inh – inhibitors of fibronectin matrix deposition, primary screen, AH1F cells, Alexa488-fibronectin fluorescence, plate reader; actives 0.086% (n = 350,000); AH1F fibroblasts, overnight; inhibition, % at 12.6 µM;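 active = mean inhibition across replicates of 30% or more, regardless of how many single replicates reach that level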;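 note: positive control wells lacked labelled fibronectin entirely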
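Schedule: 1 h cell adhesion before compound, then overnight fibronectin incubation; test system: AH1F fibroblast monolayer depositing Alexa488-labelled fibronectin into matrix; quantity: 10000 AH1F cells per well; probe or stimulus: fluorescent fibronectin at 24 nM final; signal: fluorescence, ex 485 nm, em 525 nm; evaluation: percent inhibition as loss of matrix-bound fibronectin fluorescence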
C2C12 statin – suppressors of statin myotoxicity in C2C12 myotubes, primary screen, cell-based, single point, plate reader. AID 602340, 2012. rescue of ATP level, % at 7.49 µM. actives 0.78% (n = 330,000). C2C12 myotubes + simvastatin, ATP luminescence, 48 h; scaled: DMSO 0, geranylgeraniol control 100;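 active = mean ATP rescue above about 67%, or every replicate alone reaching that limit, limit read from the data, passing the limit was not always enough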;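 note: myotubes were challenged with 10 µM simvastatin during compound exposure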
E-sel inducer – E-selectin induction in HUVECs, primary screen, imaging, HUVEC, immunofluorescence imaging, single point. P16581. activation, % at 7.58 µM. normalized: neutral wells 0, TNF-alpha wells 100. actives 0.37% (n = 260,000);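 active = mean E-selectin-positive cell signal at least 10% of the positive control, reached in at least 60% of replicates, without over 20% cell loss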
Target sequence (P16581 whole entry, looked up): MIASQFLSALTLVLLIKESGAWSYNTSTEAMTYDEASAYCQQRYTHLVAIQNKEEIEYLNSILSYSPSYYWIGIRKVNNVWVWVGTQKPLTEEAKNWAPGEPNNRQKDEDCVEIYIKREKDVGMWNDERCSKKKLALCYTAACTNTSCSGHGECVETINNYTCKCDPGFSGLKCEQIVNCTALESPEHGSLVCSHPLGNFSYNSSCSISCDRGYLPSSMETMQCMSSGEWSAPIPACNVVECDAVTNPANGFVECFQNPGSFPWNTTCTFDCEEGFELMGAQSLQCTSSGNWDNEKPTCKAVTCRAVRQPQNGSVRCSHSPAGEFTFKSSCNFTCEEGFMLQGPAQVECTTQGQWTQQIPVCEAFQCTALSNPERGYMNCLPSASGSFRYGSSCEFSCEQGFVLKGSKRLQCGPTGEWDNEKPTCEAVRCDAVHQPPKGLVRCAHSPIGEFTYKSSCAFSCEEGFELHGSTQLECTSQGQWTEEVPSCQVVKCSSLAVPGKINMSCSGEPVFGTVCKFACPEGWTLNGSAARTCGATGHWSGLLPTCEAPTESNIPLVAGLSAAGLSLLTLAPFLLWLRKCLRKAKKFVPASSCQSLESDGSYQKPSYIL
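Test system: HUVEC; input: 3,000 HUVEC/well; measured by: immunofluorescence imaging; read-out: % PE-positive cells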
Numbers without * were called inactive; nt = no result given. A selection: hits, their analogues and other compounds. The true share with any hit is near 4%.

SMILES	SIRT5 inh	Ecoli rRNA inh	FGF22 binding	FN deposition inh	C2C12 statin	E-sel inducer
CC1CN(C(=O)/C(C#N)=C2\N=C(NC(=O)c3ccc(F)cc3)c3ccccc32)CC(C)O1 (configuration not stated)	2.0	nt	0.1	0.6	nt	nt
C[C@H](CO)N1C[C@H](C)[C@H](CN(C)Cc2cccc(C(F)(F)F)c2)OCc2ccccc2-c2ccccc2C1=O	19.6*	-5.2	-0.6	-17.9	nt	-7.3
C[C@@H]1CCCCO[C@@H](CN(C)CC2CCCCC2)[C@@H](C)CN([C@@H](C)CO)C(=O)c2cc(NS(=O)(=O)c3ccc(F)cc3)ccc2O1	19.4*	-38.5	-0.1	nt	-85.9	-0.1
C[C@H]1CN([C@@H](C)CO)C(=O)Cc2cc(NC(=O)CCCCCC(=O)Nc3ccccc3N)ccc2O[C@@H]1CN(C)C(=O)Nc1ccc2c(c1)OCO2	4.1	7.1	0.9	nt	18.5	6.4
O=C(O)CN1C(=O)/C(=C2\SC(=S)N(C(Cc3ccccc3)C(=O)O)C2=O)c2ccccc21 (configuration not stated)	16.8*	2.3	-0.2	-1.3	10.5	2.3
CCOC(=O)c1cnc2c(c(C)nn2C)c1Oc1ccccc1F	-2.1	-31.9*	-0.3	-0.3	nt	nt
O=C(Nc1ccc(Nc2ccccc2)cc1)c1ccc(Cl)cc1[N+](=O)[O-]	3.6	-27.4*	0.0	6.7	-32.1	nt
O=c1[nH]c2ccccc2nc1/C=C/c1ccc(Cl)cc1	0.2	17.1	0.2	-5.6	119.8*	nt
CCS(=O)(=O)N1CC(=O)N2[C@H](CO)[C@@H](c3ccc(-c4ccccc4F)cc3)[C@H]2C1	5.8	-12.4	0.4	6.5	nt	-0.6
CC(Oc1ccc(-c2ccccc2)cc1)C(=O)N/N=C/c1cccnc1 (configuration not stated)	-8.4	3.8	-0.2	4.3	1.7	nt
CCCN(C)C[C@H]1OCCCC[C@@H](C)Oc2ccc(NC(=O)Cc3ccccc3)cc2C(=O)N([C@@H](C)CO)C[C@H]1C	nt	5.3	nt	nt	20.1	0.0
COc1ccc(S(=O)(=O)N(C)C[C@H]2Oc3cc(C4=CCCC4)ccc3S(=O)(=O)N([C@H](C)CO)C[C@H]2C)cc1	3.7	1.0	-0.3	-5.1	-31.5	0.6
CC(C)NC(=O)N(C)C[C@H]1Oc2ccc(NC(=O)NC3CCCCC3)cc2C(=O)N([C@@H](C)CO)C[C@H]1C	-3.8	2.6	0.1	nt	4.1	-1.5
Nc1c(Cl)cc(Cl)cc1C(=O)OCC(=O)NC1CC1	nt	nt	nt	nt	69.7*	nt
O=C(C[C@@H]1CC[C@H]2[C@@H](COC[C@@H](O)CN2Cc2nccs2)O1)NCc1ccccc1F	6.5	0.2	0.5	0.7	-2.0	0.1
NNC(=O)c1sccc1OCc1cccc(C(F)(F)F)c1	-4.9	-16.9	0.4	-12.7	nt	-1.1
C[C@@H]1CN([C@@H](C)CO)C(=O)c2cc(NC(=O)Cc3cn(C)c4ccccc34)ccc2O[C@@H]1CN(C)Cc1ccc(Oc2ccccc2)cc1	19.0*	2.7	0.0	nt	nt	2.8
CN1CCN(c2nc(-c3cccnc3)nc3scc(-c4ccccc4)c23)CC1	-4.1	-21.7*	0.4	-5.8	-6.2	-2.3
O=C(Nc1cccc(S(=O)(=O)N2CCCC2)c1)c1ccc2c(c1)OCO2	-4.3	0.1	0.1	-0.4	nt	nt
C[C@@H]1CCCCO[C@@H](CN(C)S(=O)(=O)c2ccc(F)cc2)[C@H](C)CN([C@@H](C)CO)C(=O)c2cc(NC(=O)Nc3ccc4c(c3)OCO4)ccc2O1	20.7*	1.1	0.0	-1.8	nt	-0.1
CCn1cc(CN2CCc3c([nH]c4ccccc34)C2c2cccc(OC)c2OC)c(C)n1 (configuration not stated)	8.4	11.7	43.8*	nt	-3.6	nt
CC(C)c1ccc(NC(=O)c2snc3ccc(Cl)cc23)cc1	-5.5	10.1	44.3*	-2.1	-5.1	nt
CCCCOC(=O)Cn1c(=O)c2c(nc3n2CCCCN3c2ccc(C)cc2)n(C)c1=O	nt	nt	nt	nt	103.4*	nt
C[C@H]1CCCCO[C@@H](CN(C)C(=O)Nc2ccc(C(F)(F)F)cc2)[C@@H](C)CN([C@@H](C)CO)C(=O)c2cc(NS(=O)(=O)c3ccc(F)cc3)ccc2O1	8.3	6.5	-0.2	0.1	nt	nt
CN(Cc1ccc2nonc2c1)Cc1nc(CC2CC2)no1	0.4	4.7	42.9*	3.6	2.7	-0.4
SMILES	SIRT5 inh	Ecoli rRNA inh	FGF22 binding	FN deposition inh	C2C12 statin	E-sel inducer
Cc1ccsc1/C=N\NC(=O)CC(=O)NCc1ccccc1	1.3	6.1	43.4*	13.0	nt	-0.9
CC(=O)N(C)C[C@H]1Oc2cc(-c3ccc(C)cc3)ccc2S(=O)(=O)N([C@H](C)CO)C[C@H]1C	5.1	-2.4	-0.6	nt	-18.7	nt
Cc1ccc(C)c(NC(=O)COC(=O)CC2CC3CCC2C3)c1 (configuration not stated)	-2.1	-23.4	-0.1	-10.2	nt	0.0
CCc1ccc(C(=O)CN2C(=O)NC(C)(c3ccc(C)cc3)C2=O)cc1 (configuration not stated)	-4.1	-0.4	43.4*	-1.3	-9.2	nt
O=C(CSc1n[nH]c(=O)n1C1CC1)Nc1ccc(F)c(Cl)c1	-0.1	-7.7	-0.3	-2.1	-4.4	1.4
CC(C)(Oc1ccc(Cl)cc1)C(=O)NCc1ccncc1	nt	nt	nt	3.4	3.3	nt
C[C@@H]1CN([C@H](C)CO)C(=O)c2cc(NS(=O)(=O)c3cccs3)ccc2O[C@@H](C)CCCCO[C@H]1CN(C)S(=O)(=O)c1ccc(F)cc1	7.4	-3.9	-0.3	nt	nt	2.3
Brc1ccc2c(c1)-c1ccccc1C1=NCCN12	nt	-39.8	43.4*	-0.3	-137.8	2.9
CC(=O)c1ccc(N2CCN(C(=O)Cc3n[nH]c(=O)c4ccccc34)CC2)cc1	16.3*	5.6	42.7	4.8	7.5	0.0
COc1ccc(C(=O)CC(=O)c2ccccc2O)cc1OC	-4.3	-23.8	56.4*	10.8	-7.2	nt
CCOc1ccc(CCNC(=O)CCn2ccc3cc(S(=O)(=O)N4CCCC4)ccc32)cc1	2.4	-20.8*	-0.2	3.7	0.7	nt
CCOc1ccccc1N(C(=O)Nc1cccc(Cl)c1)C1=NC(C)CS1 (configuration not stated)	-4.1	-39.1	-0.2	-2.2	11.0	nt
Cn1cccc1-c1cc(C(=O)N/N=C/C=C/c2ccccc2)[nH]n1	-1.5	-46.8	1.7*	2.1	-10.9	nt
CC(=O)N1[C@H](CN(C(=O)c2ccccc2)C(C)C)[C@@H](c2ccccc2)[C@@H]1CO	0.6	0.1	-0.2	nt	-4.9	1.2
C[C@H](CO)N1C[C@H](C)[C@H](CN(C)C(=O)CCC(F)(F)F)OCCCC[C@H](C)Oc2ccc(NC(=O)c3ccncc3)cc2C1=O	nt	0.5	-0.1	nt	nt	-0.2
C[C@@H]1CN([C@H](C)CO)C(=O)c2cc(NC(=O)CCCCCC(=O)Nc3ccccc3N)ccc2O[C@@H]1CN(C)C(=O)Nc1ccc2c(c1)OCO2	7.0	4.6	-0.1	nt	nt	100.0*
COc1ccc(S(=O)(=O)N(C)C[C@@H]2Oc3ccc(N(C)C)cc3CC(=O)N([C@@H](C)CO)C[C@H]2C)cc1	1.3	-0.5	-0.3	2.9	11.9	0.0
Cc1ccc(S(=O)(=O)Nc2ccc3c(c2)C(=O)N([C@H](C)CO)C[C@H](C)[C@H](CN(C)C(=O)c2ccncc2)OCCCC[C@H](C)O3)cc1	nt	0.7	0.0	-8.3	13.2	nt
Cc1ccccc1C(=O)N1CCC(C(=O)NN2C(=O)NC3(CCC(C)CC3)C2=O)CC1 (configuration not stated)	-2.0	nt	-0.1	9.3	-0.1	nt

High-throughput results: PubChem, Broad Institute
